Measured values taken from article PMC5434479 (Inorganic Chemistry, 2017).
Where two headings read alike, the source gives them in different places.

Experiments:
[1] = test system: human promyelocytic leukemia (HL60) cells; assay: MTS antiproliferation assay, HL60 cells; assay type: cell-based; conditions: for IC50: read-out: IC50 ± SE; for cell viability: HL60, 1 μM; for cell viability / inhibition of HL60 cell proliferation (in words): 72 h; for inhibition of HL60 cell proliferation (in words): HL60, 10 μM
Outline: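 HL60 cells were kept in RPMI 1640 with 10% FCS, 2 mM L-glutamine and penicillin/streptomycin at 37 °C, 5% CO2, and seeded at 3 × 10^4 per 100 μL. Compound predissolved in DMSO was diluted 100-fold into wells (1% DMSO final). Wells received 10 or 1 μM, or a concentration series, in triplicate for 72 h. MTS reagent was added for 4 h, then absorbance read at 490 nm. Screening data were averaged over three experiments; IC50 calculated.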

[2] = test system: human breast adenocarcinoma (MCF-7) cells; assay: MTS antiproliferation assay, MCF-7 cells; assay type: cell-based; conditions: for IC50: read-out: IC50 ± SE
Outline: (§1)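 Culture was at 37 °C, 5% CO2: A549 in RPMI 1640, MCF-7 and MRC-5 in DMEM, each with 10% FCS, 2 mM L-glutamine and penicillin/streptomycin. Seeding per 100 μL was 8 × 10^3 (A549, MCF-7) or 2 × 10^3 (MRC-5). Compound in DMSO was diluted 100-fold into wells (1% DMSO final), tested at several concentrations in triplicate for 72 h. MTS reagent was added for 4 h, then A490 read; IC50 calculated.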

[3] = test system: human lung adenocarcinoma epithelial (A549) cells; assay: MTS antiproliferation assay, A549 cells; assay type: cell-based; conditions: for IC50: read-out: IC50 ± SE
Outline: as §1

[4] = test system: human fetal lung fibroblast (MRC-5) cells; assay: MTS antiproliferation assay, MRC-5 healthy fibroblasts; assay type: cell-based; conditions: for IC50: read-out: IC50 ± SE; for times less toxic toward healthy fibroblasts (MRC-5) than toward HL60 and MCF-7: MRC-5 versus HL60 and MCF-7
Outline: as §1

[5] = test system: G-quadruplex-forming sequence from the human telomere (hTeloG); assay: FRET DNA-melting assay, hTeloG; assay type: binding; conditions: hTeloG G-quadruplex 0.2 μM, 50 equiv (10 μM), pH 7.2
Outline: (§2)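 FAM/TAMRA-labelled oligonucleotides were annealed in 10 mM sodium cacodylate with 100 mM NaCl. Buffer was pH 5.5 and 6.0 for hTeloC and pH 7.2 for hif-1α, hTeloG and duplex. Final DNA was 0.2 μM, with compound added at 1:10 by volume. DMSO-matched DNA controls ran in each run. Melting curves were recorded by real-time PCR machine, excitation 470 nm and detection 510 nm. Mean and SD of three experiments.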

[6] = test system: human telomeric i-motif sequence (hTeloC); assay: FRET DNA-melting assay, hTeloC; assay type: binding; conditions: pH 5.5 and pH 6.0; for interaction in preliminary screening (in words): hTeloC i-motif 0.2 μM, 50 equiv (10 μM); for stabilization of telomeric i-motif, pH 6.0 versus pH 5.5 (in words): hTeloC
Outline: as §2

[7] = test system: i-motif-forming sequence from the promoter region of the oncogene hif-1α; assay: FRET DNA-melting assay, hif-1α i-motif; assay type: binding; conditions: hif-1α i-motif 0.2 μM, 50 equiv (10 μM), pH 7.2
Outline: as §2

[8] = test system: double-stranded DNA; assay: FRET DNA-melting assay, double-stranded DNA; assay type: binding; conditions: double-stranded DNA 0.2 μM, 50 equiv (10 μM), pH 7.2
Outline: as §2

[9] = test system: A549 cells; assay: Cellular uptake, gold content by ICP-MS, A549 cells; assay type: cell-based, human; conditions: A549, 10 μM, 6 h
[10] = test system: MCF-7 cells; assay: Cellular uptake, gold content by ICP-MS, MCF-7 cells; assay type: cell-based, human; conditions: MCF-7, 1 μM, 6 h
[11] = biological target: MDM2–p53 interaction (human MDM2 protein, residues 17–125) (Homo sapiens, UniProt Q00987); assay: Fluorescence polarization assay of MDM2–p53 interaction; assay type: binding; conditions: for disruption of MDM2–p53 interaction in screening (in words): 100 μM
Outline: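 Compound in DMSO was added at 1:10. Positive control was wild-type p53 peptide (15–27) at 400 μM final, negative control DMSO, each in triplicate. Plates were incubated 30 min at room temperature and read by polarisation at 490/520 nm, with total fluorescence checked. IC50 came from log(inhibitor) versus response, variable slope.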

[12] = Reaction with glutathione monitored by 1H NMR; assay type: physicochemical; conditions: equimolar GSH (10 mM) in DMSO-d6, room temperature, 6 days
[13] = biological target: MDM2 (Homo sapiens, UniProt Q00987); assay: STD NMR binding to MDM2; conditions: 13.5 μM MDM2, 500 μM compound, 1% DMSO-d6, 25 °C
Outline: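 STD NMR at 800 MHz used a pseudo-2D sequence with spoil pulses. Protein was saturated by cascades of 49 ms Gaussian pulses, 1 ms apart, on-resonance at 0 ppm and off-resonance at 40 ppm. Saturation lasted 4 s for binding detection and 0.5 s for epitope mapping, 1024 scans each. Blank runs without protein were done. Epitope values were normalised to the most intense proton as 100%.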

Chain of MDM2–p53 interaction (human MDM2 protein, residues 17–125) (Q00987 17-125): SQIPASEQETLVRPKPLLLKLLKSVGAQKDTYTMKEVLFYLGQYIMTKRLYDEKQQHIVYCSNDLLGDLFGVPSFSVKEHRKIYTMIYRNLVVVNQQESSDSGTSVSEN
Chain of MDM2 (Q00987 whole entry): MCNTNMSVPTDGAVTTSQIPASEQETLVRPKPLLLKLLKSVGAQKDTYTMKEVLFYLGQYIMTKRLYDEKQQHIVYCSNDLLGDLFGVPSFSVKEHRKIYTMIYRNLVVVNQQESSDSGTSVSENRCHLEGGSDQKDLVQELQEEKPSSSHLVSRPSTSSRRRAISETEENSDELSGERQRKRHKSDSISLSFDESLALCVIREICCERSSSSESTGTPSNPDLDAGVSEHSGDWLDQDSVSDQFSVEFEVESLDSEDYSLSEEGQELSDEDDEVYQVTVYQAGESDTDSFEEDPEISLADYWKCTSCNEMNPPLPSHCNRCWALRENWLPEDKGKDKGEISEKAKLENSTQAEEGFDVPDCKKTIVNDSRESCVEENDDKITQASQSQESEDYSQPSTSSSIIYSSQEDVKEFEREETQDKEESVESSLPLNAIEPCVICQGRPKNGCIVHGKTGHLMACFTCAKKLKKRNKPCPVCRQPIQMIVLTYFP

Row | Compound | IC50 ([1]; HL60, 72 h incubation, MTS) | IC50 ([2]; MCF-7, 72 h incubation, MTS) | IC50 ([3]; A549, 72 h incubation, MTS) | IC50 ([4]; MRC-5, 72 h incubation, MTS) | cell viability [1] | inhibition of HL60 cell proliferation (in words) [1] | interaction in preliminary screening (in words) [5] | interaction in preliminary screening (in words) [6] | interaction in preliminary screening (in words) [7] | times less toxic toward healthy fibroblasts (MRC-5) than toward HL60 and MCF-7 [4] | cell uptake (in words) [9] | cell uptake (in words) [10] | stabilization of telomeric i-motif, pH 6.0 versus pH 5.5 (in words) [6] | disruption of MDM2–p53 interaction in screening (in words) [11] | also measured
1 | Nc1nc2nc[nH]c2c(=S)[nH]1 [Compound 6-TG, 6-thioguanine, reference compound] |  |  |  |  |  |  |  |  |  |  |  |  |  |  | IC50 ([1]; Homo sapiens, HL-60, 72 h): 0.98 ± 0.07 µM; IC50 ([2]; Homo sapiens, MCF7, 72 h): 0.42 ± 0.13 µM; IC50 ([3]; Homo sapiens, A549, 72 h): > 50 µM; IC50 ([4]; Homo sapiens, MRC5, 72 h): > 50 µM; IC50 ± SE ([4]; MRC-5, 72 h incubation, MTS): nontoxic
2 | N.N.[Cl][Pt][Cl] [cisplatin, cis-diamminedichloroplatinum(II), reference compound] | 3.7 ± 0.25 µM | 21.2 ± 3.9 µM | 33.7 ± 3.7 µM | 10.7 ± 3 µM |  |  |  |  |  |  |  |  |  |  | 
3 | (C^N^pz^N)Au(6-thioguanine) [Compound 4] | 0.9 ± 0.22 µM | 0.78 ± 0.11 µM | 29 ± 1.8 µM | 4.3 ± 0.7 µM | 60% | completely inhibited cell proliferation | did not show any interaction | did not show any interaction | did not show any interaction |  |  |  |  |  | interaction in preliminary screening (in words) [8]: did not show any interaction
4 | [(C^N^pz^N)Au(1,3,7,9-tetramethylxanthin-8-ylidene)]BF4 [Compound 3] | 4.05 ± 0.43 µM | 7.9 ± 0.13 µM | > 50 µM | 17.6 ± 1.9 µM | nontoxic | completely inhibited cell proliferation | good interactions | good interactions | good interactions | 2–4 | poorly taken up | poorly taken up | does not show any particular difference | only compounds 1 and 2 appeared to disrupt | 
5 | [(C^N^pz^N)Au(1,3-dimethylbenzimidazol-2-ylidene)]PF6 [Compound 2] | 0.31 ± 0.15 µM | 0.56 ± 0.02 µM | 7.8 ± 1.3 µM | 1.4 ± 0.4 µM | 22% | completely inhibited cell proliferation | good interactions | good interactions | good interactions | 2–4 | much higher uptake | highest concentrations | stabilize the telomeric i-motif structure at pH 6.0 more efficiently than at pH 5.5 | appeared to disrupt the MDM2–p53 interaction | times more potent than 3 ([2]; MCF-7, ratio of IC50 values): up to 14; times more toxic than (benzimidazolylidene)AuCl ([2]; MCF-7, comparator value ref 44): more than 10; times more toxic than cisplatin ([3]; A549, ratio of IC50 values): 4; toxicity relative to (benzimidazolylidene)AuCl ([3]; A549, comparator value ref 25b): more than twice as toxic; intracellular gold concentration, times higher than that of 1 [9]: ~4; intracellular gold concentration, times higher than that of 3 [9]: ~11; stability toward GSH [12]: high stability; IC50 ([11]; 10 nM HDM2 and tagged peptide, pH 7.4): 31.1 ± 1.1 µM; binding to MDM2 in solution (in words) [13]: clearly confirmed the binding
